Assay results reported in PMC8829947 (ACS Omega, 2022).

Legend:
[1] = Zn2+ affinity by competition with colorimetric PAR assay; type: binding; conditions: for Kd: read-out: Kd,Zn2, PAR 100 μM, ZnSO4 10 μM, pH 7.5, 3 h at 25 °C
In short: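 The test compound was titrated into Chelex-100-treated 20 mM HEPES, 100 mM NaCl, pH 7.5, containing PAR 100 μM and ZnSO4 10 μM, then incubated 3 h at 25 °C. Zn2+ displacement from PAR was read as the fall in absorbance at 492 nm. Kd was estimated from the known PAR stability constant at pH 7.4.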

NDM-1 = NDM-1 (Klebsiella pneumoniae, UniProt C7C422); assay: In vitro enzyme inhibition assay, purified recombinant NDM-1; type: biochemical
In short: (§1)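 Purified recombinant enzyme at 4 nM was preincubated 5–10 min at RT with varying inhibitor concentrations. Buffer was 50 mM HEPES pH 7.5, 0.2% DMSO, 1% PEG 4000, with either 10 μM ZnSO4 or no zinc (Chelex-100-treated, 2 h, filtered). Reactions were started with nitrocefin (30 μM final, A490) or meropenem (50 μM final, A300) and followed 60 s. IC50 came from the linear portion of progress curves. Duplicates.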

[2] = tested on: E. coli expressing blaNDM-1; assay: Meropenem rescue concentration, antimicrobial susceptibility test; type: cell-based, Escherichia coli; conditions: for RC in MHB, NDM-1: rescue concentration at meropenem 2 μg/mL
In short: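 Checkerboard broth microdilution in Mueller–Hinton broth against E. coli carrying the plasmid-borne MBL gene. Meropenem used five 2-fold dilutions and the test compound six 2-fold dilutions, within 0.5–64 μg/mL; the test compound was dissolved in water or 50% methanol. Inoculum was adjusted to OD625 0.08–0.10, then diluted 200-fold. Incubation was 20 h static at 37 °C, read at OD600. RC is the compound concentration restoring susceptibility at meropenem 2 μg/mL. ≥2 replicates.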

IMP-7 = assay: In vitro enzyme inhibition assay, purified recombinant IMP-7; type: biochemical; conditions: read-out: IC50 IMP-7 - Zn; Zn2+-depleted (Chelex-100-treated) buffer
In short: as §1

VIM-2 = VIM-2 (Escherichia coli, UniProt Q5U7L7); assay: In vitro enzyme inhibition assay, purified recombinant VIM-2; type: biochemical
In short: as §1

[3] = tested on: A. baumannii ATCC 17978::pROTO2 (NDM-1); assay: Meropenem rescue and MIC, antimicrobial susceptibility test; type: cell-based, Acinetobacter baumannii; conditions: rescue concentration at meropenem 2 μg/mL
[4] = tested on: K. pneumoniae ATCC 33495::pGDP2 (NDM-1); assay: as above; type: cell-based, Klebsiella pneumoniae; conditions: rescue concentration at meropenem 2 μg/mL, MHB
E. coli BW25113 (WT) = assay: Cell penetration / intracellular accumulation assay; type: cell-based, Escherichia coli; conditions: 50 μM, wild-type E. coli
In short: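 E. coli BW25113 (wild type) cells were incubated with the test compound at 50 μM (reference chelator at 50 or 100 μM) for 10 min at 37 °C. Cells were spun through ice-cold silicone oil (12,000g, 2 min), resuspended in water and lysed by three freeze–thaw cycles. The debris pellet was extracted with MeOH. Pooled extracts were quantified by UPLC–Q-TOF targeted MS/MS against a calibration curve. Biological and technical triplicates.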

[5] = IC50 NDM-1 + Zn, Zn2+-supplemented (10 μM) buffer
[6] = IC50 NDM-1 - Zn, Zn2+-depleted (Chelex-100-treated) buffer

Chain of NDM-1 (C7C422 29-270, looked up, species assumed): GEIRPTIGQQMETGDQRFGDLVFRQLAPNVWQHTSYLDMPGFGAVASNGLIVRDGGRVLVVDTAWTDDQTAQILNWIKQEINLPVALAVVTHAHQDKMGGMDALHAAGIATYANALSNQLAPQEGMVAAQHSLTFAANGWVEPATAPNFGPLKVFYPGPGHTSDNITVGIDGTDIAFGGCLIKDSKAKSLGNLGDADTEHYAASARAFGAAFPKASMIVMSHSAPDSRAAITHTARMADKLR

SMILES | Kd [1] | IC50 (NDM-1; [5]) | IC50 (NDM-1; [6]) | RC in MHB, NDM-1 [2] | IC50 (IMP-7) | IC50 (VIM-2) | RC in MHB, A. baumannii ATCC 17978::pROTO2 (NDM-1) [3] | RC in MHB, K. pneumoniae ATCC 33495::pGDP2 (NDM-1) [4] | intracellular accumulation increase relative to AMA (E. coli BW25113 (WT)) | Zn2+ affinity (in words) ([1]; outside the detection range of the assay, estimated) | rescue concentration (RC), biological activity ([2]; meropenem 2 μg/mL, resistant E. coli, MBL not given)
CN[C@@H](CN[C@@H](CN[C@@H](CC(=O)O)C(=O)O)C(=O)O)C(=O)O [Compound 3, ((S)-2-Carboxy-2-(((S)-2-carboxy-2-(methylamino)ethyl)amino) Ethyl)-L-aspartic Acid] | 0.0087 ± 0.0009 µM | 95.3 ± 3 µM | > 500 µM |  |  |  |  |  |  |  | 
N=C(N)NCCC[C@H](NC[C@H](NC[C@H](N)C(=O)O)C(=O)O)C(=O)O [Compound 17, ((S)-2-(((S)-2-Amino-2-carboxyethyl)amino)-2-carboxyethyl)-L-arginine] | 0.024 ± 0.006 µM | > 100 µM | > 1000 µM | >64 µg/mL |  |  |  |  |  |  | 
N[C@@H](CN[C@@H](CNC(CS)C(=O)O)C(=O)O)C(=O)O (stereo in doubt) [Compound 11, (S)-2-Amino-3-(((S)-1-carboxy-2-(((S)-1-carboxy-2-mercaptoethyl)amino)ethyl)amino)propanoic Acid] | 0.0002 ± 5e-05 µM | 15.6 ± 0.2 µM | 21.5 ± 0.8 µM | 32 µg/mL | 328 ± 15 µM | 22 ± 1 µM |  |  |  |  | 
N[C@@H](CN[C@@H](CN[C@@H](Cc1ccc(O)cc1)C(=O)O)C(=O)O)C(=O)O [Compound 20, (S)-2-Amino-3-(((S)-1-carboxy-2-(((S)-1-carboxy-2-(4-hydroxyphenyl)ethyl)amino)ethyl)amino)propanoic Acid] | 0.00064 ± 0.00017 µM | 38 ± 1.8 µM | 172 ± 1.5 µM | 16 µg/mL |  |  | 32 μg/mL | 64 μg/mL |  |  | 
CCCSC[C@@H](N)CN[C@@H](CN[C@@H](CC(=O)O)C(=O)O)C(=O)O [Compound 7, ((S)-2-(((S)-2-Amino-3-(propylthio)propyl)amino)-2-carboxyethyl)-L-aspartic Acid] | 0.109 ± 0.04 µM | 29.2 ± 1 µM | > 500 µM | >64 µg/mL |  |  |  |  |  |  | 
N[C@@H](CN[C@@H](CN[C@@H](CC(=O)O)C(=O)O)C(=O)O)CSc1ccc(O)cc1 [Compound 6, ((S)-2-(((S)-2-Amino-3-((4-hydroxyphenyl)thio)propyl)amino)-2-carboxyethyl)-L-aspartic Acid] | 0.0078 ± 0.0034 µM | 54 ± 4.1 µM | > 500 µM | 8 µg/mL | > 500 µM | 183 ± 10 µM | 8 μg/mL | 16 μg/mL | 4.5 fold |  | 
N[C@@H](CN[C@@H](CNC(CS)C(=O)O)C(=O)O)C(=O)O (stereo in doubt) [Compound 12, (S)-2-Amino-3-(((S)-1-carboxy-2-(((R)-1-carboxy-2-mercaptoethyl)amino)ethyl)amino)propanoic Acid] | 0.0044 ± 0.0018 µM | 404 ± 18.2 µM | 5.8 ± 0.5 µM | 32 µg/mL |  |  |  |  |  |  | 
CC(C)(S)C(NC[C@H](NC[C@H](N)C(=O)O)C(=O)O)C(=O)O (stereo in doubt) [Compound 14, (R)-2-(((S)-2-(((S)-2-Amino-2-carboxyethyl)amino)-2-carboxyethyl)amino)-3-mercapto-3-methylbutanoic Acid] | 0.0026 ± 0.0004 µM | 112 ± 4.8 µM | 185 ± 7.8 µM | 32 µg/mL | > 500 µM | 246 ± 17 µM |  |  |  |  | 
N[C@@H](CN[C@@H](CN[C@@H](CC(=O)O)C(=O)O)CSc1ccccc1)C(=O)O [Compound 9, ((S)-2-(((S)-2-Amino-2-carboxyethyl)amino)-3-(phenylthio)propyl)-L-aspartic Acid] | 0.0023 ± 0.0019 µM | 58 ± 5 µM | > 500 µM | >64 µg/mL |  |  |  |  |  |  | 
N[C@@H](CN[C@@H](CN[C@H](C(=O)O)c1ccc(O)cc1)C(=O)O)C(=O)O [Compound 22, (S)-2-Amino-3-(((S)-1-carboxy-2-(((S)-carboxy(4-hydroxyphenyl)methyl)amino)ethyl)amino)propanoic Acid] | 0.0095 ± 0.0065 µM | 283 ± 27.4 µM | 23 ± 3.6 µM | >64 µg/mL |  |  |  |  |  |  | 
NC(=O)C[C@H](NC[C@H](NC[C@H](N)C(=O)O)C(=O)O)C(=O)O [Compound 16, ((S)-2-(((S)-2-Amino-2-carboxyethyl)amino)-2-carboxyethyl)-L-asparagine] | 0.001 ± 0.0001 µM | 18.3 ± 0.7 µM | > 1000 µM | 16 µg/mL |  |  | 16 μg/mL | 32 μg/mL |  |  | 
N[C@@H](CN[C@@H](CN[C@@H](Cc1c[nH]cn1)C(=O)O)C(=O)O)C(=O)O [Compound 10, (S)-2-Amino-3-(((S)-1-carboxy-2-(((S)-1-carboxy-2-(1H-imidazol-4-yl)ethyl)amino)ethyl)amino)propanoic Acid] |  | 21.7 ± 3.9 µM | 173 ± 3.9 µM | 8 µg/mL | > 500 µM | 136 ± 5 µM | 4–8 μg/mL | 8 μg/mL |  | subpicomolar or lower | 
N[C@@H](CN[C@@H](CN[C@@H](Cc1cccs1)C(=O)O)C(=O)O)C(=O)O [Compound 23, (S)-2-Amino-3-(((S)-1-carboxy-2-(((S)-1-carboxy-2-(thiophen-2-yl)ethyl)amino)ethyl)amino)propanoic Acid] | 0.0042 ± 0.0025 µM | 42.2 ± 4.1 µM | 9.7 ± 1.7 µM | 64 µg/mL |  |  |  |  |  |  | > 8 μg/mL
N[C@@H](CN[C@@H](CN[C@@H](CO)C(=O)O)C(=O)O)C(=O)O [Compound 19, (S)-2-Amino-3-(((S)-1-carboxy-2-(((S)-1-carboxy-2-hydroxyethyl)amino)ethyl)amino)propanoic Acid] | 0.0045 ± 0.00175 µM | 80 ± 0.7 µM | > 1000 µM | 32 µg/mL |  |  |  |  |  |  | 
NCC(=O)N[C@@H](CN[C@@H](CN[C@@H](CC(=O)O)C(=O)O)C(=O)O)C(=O)O [Compound 1, ((S)-2-(((S)-2-(2-Aminoacetamido)-2-carboxyethyl)amino)-2-carboxyethyl)-L-aspartic Acid] | 0.0199 ± 0.0032 µM | > 100 µM | > 500 µM | >64 µg/mL |  |  |  |  |  |  | 
N[C@@H](CN[C@@H](CN[C@@H](CC(=O)O)C(=O)O)C(=O)O)CSCCO [Compound 8, ((S)-2-(((S)-2-Amino-3-((2-hydroxyethyl)thio)propyl)amino)-2-carboxyethyl)-L-aspartic Acid] | 0.06 ± 0.013 µM | > 250 µM | > 500 µM | 64 µg/mL |  |  |  |  |  |  | 
NC(Cc1ccc(O)cc1)C(=O)N[C@@H](CN[C@@H](CN[C@@H](CC(=O)O)C(=O)O)C(=O)O)C(=O)O (stereo in doubt) [Compound 2, ((S)-2-(((S)-2-((R)-2-Amino-3-(4-hydroxyphenyl)propanamido)-2-carboxyethyl)amino)-2-carboxyethyl)-L-aspartic Acid] | 0.0014 ± 0.00056 µM | > 100 µM | > 500 µM | >64 µg/mL |  |  |  |  |  |  | 
Cc1ccc(SC[C@@H](N)CN[C@@H](CN[C@@H](CC(=O)O)C(=O)O)C(=O)O)cc1 [Compound 5, ((S)-2-(((S)-2-Amino-3-(P-tolylthio)propyl)amino)-2-carboxyethyl)-L-aspartic Acid] | 0.0014 ± 0.00056 µM | 104 ± 2 µM | 97.2 ± 34.2 µM | 32 µg/mL |  |  |  |  |  |  | 
N[C@@H](CN[C@@H](CN[C@@H](CCS)C(=O)O)C(=O)O)C(=O)O [Compound 13, ((S)-2-(((S)-2-Amino-2-carboxyethyl)amino)-2-carboxyethyl)-L-homocysteine] |  | > 100 µM | > 1000 µM | 64 µg/mL |  |  |  |  |  |  | 
N[C@@H](CN[C@@H](CN[C@@H](Cc1ccc(OP(=O)(O)O)cc1)C(=O)O)C(=O)O)C(=O)O (mixture of isomers) [Compound 21, (S)-2-Amino-3-(((S)-1-carboxy-2-(((S)-1-carboxy-2-(4-(phosphonooxy)phenyl)ethyl)amino)ethyl)amino)propanoic Acid] | 0.0108 ± 0.0081 µM | 54 ± 5.6 µM | 25.1 ± 8.3 µM | 64 µg/mL |  |  |  |  |  |  | 
